Laboratory results published in article PMC8387982 (ACS Omega, 2021).

How the values were obtained:
[1] = system: human glomerular mesangial cell (GMC) line; assay: MTT cytotoxicity assay; type: cell-based; conditions: read-out: IC50 for GMC, 12 h, peptides 1-256 μM
Procedure, shortened: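 MTT assay: human GMC cells seeded at 1.0×10^4 cells/well and exposed to test compound (1–256 μM) for 12 h at 37 °C, 5% CO2. Then 0.5 mg/mL MTT added for 4 h at 37 °C; formazan dissolved in DMSO and read at 570 nm. At least three independent experiments, each with three technical replicates.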

[2] = system: bacteria (S. aureus, B. subtilis, E. coli, P. aeruginosa, K. pneumoniae); assay: Geometric mean of the peptide MICs; type: cell-based; conditions: over the five bacterial strains
Procedure, shortened: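 Broth microdilution: single colony grown in MHB at 37 °C for 16–24 h. Log-phase culture diluted to 1×10^6 CFU/mL and mixed with equal volumes of serially diluted test compound. […] At least three independent experiments, each with three technical replicates. Geometric mean of MICs across strains computed.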

human erythrocytes = assay: Hemolytic assay; type: cell-based; conditions: concentration causing 10% hemolysis of erythrocytes; 1 h, 37 °C
[3] = Circular dichroism, α-helical content; type: physicochemical
Procedure, shortened: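 CD spectra recorded at 25 °C in a 1.0 mm quartz cell over 190–260 nm (50 nm/min, 1 nm bandwidth, 1 s response). Test compound at 50 μM final in deionized water or 50% TFE. Observed ellipticity corrected for buffer and converted to mean residue ellipticity using peptide concentration, path length and residue number.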

[4] = system: K. pneumoniae ATCC 700603; assay: Checkerboard FIC with conventional antibiotics; type: cell-based, Klebsiella pneumoniae
Procedure, shortened: (§1)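 Checkerboard assay: test compound and antibiotic mixed at 2× their MICs, then 2-fold serial dilutions made in MHB. Equal volume of bacteria (1×10^6 CFU/mL) added and incubated 18–24 h at 37 °C. Growth read as in the MIC assay. FIC = (MIC peptide in combination/MIC peptide alone) + (MIC antibiotic in combination/MIC antibiotic alone). Interpretation: ≤0.5 synergy; 0.5–1 additive; 1.0–<4.0 indifference; ≥4 antagonism.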

E. coli ATCC 25922 = assay: Checkerboard FIC with conventional antibiotics; type: cell-based, Escherichia coli
Procedure, shortened: as §1

P. aeruginosa ATCC 27853 = assay: Checkerboard FIC with conventional antibiotics; type: cell-based, Pseudomonas aeruginosa; conditions: in combination with rifampicin
Procedure, shortened: as §1

Substance | IC50 [1] | GM (geometric mean of the peptide MICs) [2] | MHC (minimum hemolytic concentration) (human erythrocytes) | α-helix in 50% TFE ([3]; CD, 50 μM peptide, 50% TFE, 25 °C) | α-helix in water ([3]; CD, 50 μM peptide, deionized water, 25 °C) | α-helical structure in water (CD) ([3]; water environment, result in words) | FIC ([4]; in combination with gentamicin) | FIC ([4]; in combination with rifampicin) | FIC (E. coli ATCC 25922; in combination with gentamicin) | FIC (E. coli ATCC 25922; in combination with rifampicin) | FIC (P. aeruginosa ATCC 27853)
H-GLLKRIKTLL-NH2 [Anoplin] | > 256 µM | 48.50 µM | >256 µM | 82.64% | 14.03% | did not show a α-helical structure |  |  |  |  | 
polymyxin B |  |  |  |  |  |  | 0.5 | 0.3125 | 0.3125 | 0.125 | 0.3125
